Experimental data reported in ChEMBL document CHEMBL1154403, “Serotypes, Clones, and Mechanisms of Resistance of Erythromycin-Resistant Streptococcus pneumoniae Isolates Collected in Spain” (2007).
Values after ≈ are worked out from the molar mass of the structure shown.

How the values were obtained:
Type in all cases: functional
Streptococcus pneumoniae [1] = test: Antibacterial activity against erythromycin-resistant Streptococcus pneumoniae assessed as percent resistant isolates by microdilution method
In short: (§1)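 Broth microdilution MICs per CLSI on all 125 erythromycin-resistant pneumococcal isolates, using Mueller-Hinton broth with 2 to 5% lysed horse blood in prepared panels. Example ranges: erythromycin 0.25 to 32 μg/ml, clindamycin 0.25 to 0.5 μg/ml, penicillin 0.03 to 8 μg/ml, telithromycin 0.015 to 32 μg/ml (separate panel). Quality control strain: S. pneumoniae ATCC 49619.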

Streptococcus pneumoniae [2] = test: Antibacterial activity against erythromycin-resistant Streptococcus pneumoniae by microdilution method; in short: as §1
Streptococcus pneumoniae [3] = test: Antibacterial activity against inducible macrolide-lincosamide-streptogramin B-resistant Streptococcus pneumoniae expressing erm(B) and tet(M) genes assessed as percent resistant isolates by broth microdilution method; in short: as §1
Streptococcus pneumoniae [4] = test: Antibacterial activity against erythromycin-resistant Streptococcus pneumoniae assessed as percent resistant isolates by CLSI breakpoint method
Streptococcus pneumoniae [5] = test: Antibacterial activity against erythromycin-resistant Streptococcus pneumoniae assessed as percent sensitive isolates by CLSI breakpoint method
Streptococcus pneumoniae [6] = test: Antibacterial activity against inducible macrolide-lincosamide-streptogramin B-resistant Streptococcus pneumoniae isolates by double-disk diffusion method
In short: (§2)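 Macrolide resistance phenotype assigned by double-disk diffusion with erythromycin (15 μg) and clindamycin (2 μg) disks placed 12 mm apart, edge to edge. After incubation, a flattened clindamycin zone next to the erythromycin disk (D zone) marked inducible resistance. A conserved clindamycin zone marked the M phenotype.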

Streptococcus pneumoniae [7] = test: Antibacterial activity against macrolide-resistant Streptococcus pneumoniae isolates by double-disk diffusion method; in short: as §2
Streptococcus pneumoniae [8] = test: Antibacterial activity against constitutive macrolide-lincosamide-streptogramin B-resistant Streptococcus pneumoniae isolates by double-disk diffusion method; in short: as §2
Streptococcus pneumoniae [9] = test: Antibacterial activity Streptococcus pneumoniae expressing erm(B) and/or mef genes at 0.25 ug/ml by broth microdilution method
In short: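 Clinical erythromycin-resistant pneumococcal isolates identified by bile solubility and optochin susceptibility. MICs were determined by CLSI broth microdilution in Mueller-Hinton broth with 2 to 5% lysed horse blood, using commercial prepared panels; telithromycin was tested on a separate panel across 0.015 to 32 μg/ml. S. pneumoniae ATCC 49619 served as quality control.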

Row | SMILES | Activity (Streptococcus pneumoniae [1]) [%] | MIC (Streptococcus pneumoniae [2]) [µg/mL] | MIC50 (Streptococcus pneumoniae [2]) [µg/mL] | MIC90 (Streptococcus pneumoniae [2]) [µg/mL] | Activity (Streptococcus pneumoniae [3]) [%] | CLSI resistance breakpoint (MIC) (Streptococcus pneumoniae [4]) | Activity (Streptococcus pneumoniae [5]) | MIC (Streptococcus pneumoniae [6]) [µg/mL] | MIC (Streptococcus pneumoniae [7]) [µg/mL] | MIC (Streptococcus pneumoniae [8]) [µg/mL] | Activity (Streptococcus pneumoniae [9]) [%]
1 | COc1c(N2C[C@@H]3CCCN[C@@H]3C2)c(F)cc2c(=O)c(C(=O)O)cn(C3CC3)c12 [MOXIFLOXACIN] | 2.4 | > 1 | ≤ 0.25 | ≤ 0.25 | – | – | – | – | – | – | –
2 | CN(C)[C@@H]1C(O)=C(C(N)=O)C(=O)[C@@]2(O)C(O)=C3C(=O)c4c(O)cccc4[C@@](C)(O)[C@H]3C[C@@H]12 [TETRACYCLINE] | 77.6 | > 4 | > 4 | > 4 | 90 | >=8 ug ml-1 | <=2 ug ml-1 | – | – | – | –
3 | CC[C@H]1OC(=O)[C@H](C)[C@@H](O[C@H]2C[C@@](C)(OC)[C@@H](O)[C@H](C)O2)[C@H](C)[C@@H](O[C@@H]2O[C@H](C)C[C@H](N(C)C)[C@H]2O)[C@](C)(O)C[C@@H](C)C(=O)[C@H](C)[C@@H](O)[C@]1(C)O [ERYTHROMYCIN] | 100 | – | > 32 | > 32 | – | >=1 ug ml-1 | <=0.25 ug ml-1 | ≥ 4 | 2 (≈ 2.73 µM) | > 32 | –
4 | C[C@H]1COc2c(N3CCN(C)CC3)c(F)cc3c(=O)c(C(=O)O)cn1c23.C[C@H]1COc2c(N3CCN(C)CC3)c(F)cc3c(=O)c(C(=O)O)cn1c23.O [LEVOFLOXACIN] | 4 | > 4 | 1 | 1 | – | >=8 ug ml-1 | <=2 ug ml-1 | – | – | – | –
5 | CN[C@H](CC(C)C)C(=O)N[C@H]1C(=O)N[C@@H](CC(N)=O)C(=O)N[C@H]2C(=O)N[C@H]3C(=O)N[C@H](C(=O)N[C@H](C(=O)O)c4cc(O)cc(O)c4-c4cc3ccc4O)[C@H](O)c3ccc(c(Cl)c3)Oc3cc2cc(c3O[C@@H]2O[C@H](CO)[C@@H](O)[C@H](O)[C@H]2O[C@H]2C[C@](C)(N)[C@H](O)[C@H](C)O2)Oc2ccc(cc2Cl)[C@H]1O [VANCOMYCIN] | 0 | 1 (≈ 0.69 µM) | ≤ 0.25 | 1 (≈ 0.69 µM) | – | – | <=1 ug ml-1 | – | – | – | –
6 | CC[C@H]1OC(=O)[C@H](C)[C@@H](O[C@H]2C[C@@](C)(OC)[C@@H](O)[C@H](C)O2)[C@H](C)[C@@H](O[C@@H]2O[C@H](C)C[C@H](N(C)C)[C@H]2O)[C@](C)(O)C[C@@H](C)CN(C)[C@H](C)[C@@H](O)[C@]1(C)O [AZITHROMYCIN] | 100 | > 4 | > 4 | > 4 | – | >=2 ug ml-1 | <=0.5 ug ml-1 | – | – | – | –
7 | CO/N=C(\C(=O)N[C@@H]1C(=O)N2C(C(=O)O)=C(COC(C)=O)CS[C@H]12)c1csc(N)n1 [CEFOTAXIME] | 0.8 | ≤ 0.06 | 0.25 (≈ 0.549 µM) | 0.5 (≈ 1.1 µM) | – | >=4 ug ml-1 | <=1 ug ml-1 | – | – | – | –
8 | O=C(N[C@H](CO)[C@H](O)c1ccc([N+](=O)[O-])cc1)C(Cl)Cl [CHLORAMPHENICOL] | 34.4 | > 8 | 2 (≈ 6.19 µM) | > 8 | – | >=8 ug ml-1 | <=4 ug ml-1 | – | – | – | –
9 | CO[C@@H]1[C@@H](O[C@@H]2O[C@H](C)[C@@H](O[C@H]3C[C@@](C)(O)[C@@H](OC(=O)CC(C)C)[C@H](C)O3)[C@H](N(C)C)[C@H]2O)[C@@H](CC=O)C[C@@H](C)[C@@H](O)/C=C/C=C/C[C@@H](C)OC(=O)C[C@H]1OC(C)=O [JOSAMYCIN] | 87.2 | > 2 | > 2 | > 2 | – | >=4 ug ml-1 | <=1 ug ml-1 | > 2 | ≤ 0.5 | > 2 | –
10 | CC[C@H]1OC(=O)[C@H](C)C(=O)[C@H](C)[C@@H](O[C@@H]2O[C@H](C)C[C@H](N(C)C)[C@H]2O)[C@](C)(OC)C[C@@H](C)C(=O)[C@H](C)[C@H]2N(CCCCn3cnc(-c4cccnc4)c3)C(=O)O[C@]12C [TELITHROMYCIN] | 0 | 0.03 (≈ 0.0369 µM) | 0.03 (≈ 0.0369 µM) | 0.25 (≈ 0.308 µM) | – | >=4 ug ml-1 | <=1 ug ml-1 | – | – | – | 90
11 | CCC[C@@H]1C[C@@H](C(=O)N[C@@H]([C@H]2O[C@H](SC)[C@H](O)[C@@H](O)[C@H]2O)[C@H](C)Cl)N(C)C1 [CLINDAMYCIN] | 87.2 | > 0.5 | > 0.5 | > 0.5 | – | >=1 ug ml-1 | <=0.25 ug ml-1 | > 0.5 | ≤ 0.25 | > 0.5 | –
